Data taken from ChEMBL document CHEMBL1137631, “Artemisinin-resistant mutants of Toxoplasma gondii have altered calcium homeostasis” (Antimicrob Agents Chemother, 2007).
The source made the active and inactive calls. The rule behind the calls is not given here.

Experiments:
Type in all cases: functional, organism-based
[1] = system: Toxoplasma gondii; experiment: Induction of […] MIC2 protein secretion in Toxoplasma gondii ATCC 50839 at 10 uM treated for 10 mins by Western blot
Summary of the method: (§1)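 Freshly egressed parasites in DMEM/HEPES with 3% FBS, treated 10 min at 18°C (1% ethanol vehicle), then 2 min at 37°C to secrete, chilled, centrifuged at 400 × g. Supernatant and pellet resolved by 15% SDS-PAGE, Western blotted with rabbit anti-MIC2 (1:10,000) and anti-β-galactosidase (1:300) antibodies.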

[2] = system: Toxoplasma gondii; experiment: Increase in intracellular calcium level in artemisinin-resistant Toxoplasma gondii STL500-10A at 1 uM by fura-2-AM dye based fluorimetric method
Summary of the method: (§2)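 Freshly harvested tachyzoites loaded with 5.2 μM fura-2-AM in HEPES-buffered saline pH 7.4 plus 1.5% sucrose, 30 min at 26°C, washed; 2×10^7 cells/ml, room temperature, no extracellular calcium (1 mM EGTA). Excitation 340/380 nm, emission 510 nm; [Ca2+]i calibrated with Ca2+-EGTA buffers after background subtraction; three independent experiments.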

[3] = system: Toxoplasma gondii; experiment: Induction of […] MIC2 protein secretion in artemisinin-resistant Toxoplasma gondii STL500-10A at 10 uM treated for 10 mins by Western blot; summary of the method: as §1
[4] = system: Toxoplasma gondii; experiment: Increase in intracellular calcium level in artemisinin-resistant Toxoplasma gondii KN200-1 at 1 uM by fura-2-AM dye based fluorimetric method; summary of the method: as §2
[5] = system: Toxoplasma gondii; experiment: Increase in intracellular calcium level in Toxoplasma gondii ATCC 50839 at 1 uM by fura-2-AM dye based fluorimetric method; summary of the method: as §2
[6] = system: Toxoplasma gondii; experiment: Induction of […] MIC2 protein secretion in artemisinin-resistant Toxoplasma gondii KN200-1 at 10 uM treated for 10 mins by Western blot; summary of the method: as §1
[7] = system: Toxoplasma gondii; experiment: Increase in intracellular calcium level in artemisinin-resistant Toxoplasma gondii STL500-10A at 1 uM by fura-2-AM dye based fluorimetric method in presence of extracellular calcium
Summary of the method: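 Freshly harvested tachyzoites loaded with 5.2 μM fura-2-AM in HEPES-buffered saline pH 7.4 plus 1.5% sucrose, 30 min at 26°C, washed; 2×10^7 cells/ml, room temperature, 1 mM extracellular CaCl2. 340/380 nm excitation ratio, 510 nm emission; [Ca2+]i calibrated with Ca2+-EGTA buffers; three independent experiments.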

[8] = system: Toxoplasma gondii; experiment: Induction of […] MIC2 protein secretion in artemisinin-resistant Toxoplasma gondii A2
[9] = system: Toxoplasma gondii; experiment: Induction of […] MIC2 protein secretion in artemisinin-resistant Toxoplasma gondii KN200-6 at 10 uM treated for 10 mins by Western blot; summary of the method: as §1
[10] = system: Toxoplasma gondii; experiment: Increase in intracellular calcium level in artemisinin-resistant Toxoplasma gondii KN200-6 at 1 uM by fura-2-AM dye based fluorimetric method; summary of the method: as §2
[11] = system: Toxoplasma gondii; experiment: Antiparasitic activity against artemisinin-resistant Toxoplasma gondii KN200-6 infected in HFF cells after 72 hrs by beta-galactosidase reporter gene assay
Summary of the method: (§3)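 Tachyzoites inoculated into HFF monolayers, quadruplicate wells per sample; compounds 10 nM to 100 μM for 3 days at 37°C. Monolayers lysed 10 min at 50°C (HEPES pH 8.0, Triton X-100, DTT), then phosphate buffer pH 7.3 added, chlorophenol red-β-D-galactopyranoside substrate, A570 read.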

[12] = system: Toxoplasma gondii; experiment: Antiparasitic activity against artemisinin-resistant Toxoplasma gondii KN200-1 infected in HFF cells after 72 hrs by beta-galactosidase reporter gene assay; summary of the method: as §3
[13] = system: Toxoplasma gondii; experiment: Antiparasitic activity against artemisinin-resistant Toxoplasma gondii STL500-10A infected in HFF cells after 72 hrs by beta-galactosidase reporter gene assay; summary of the method: as §3
[14] = system: Toxoplasma gondii; experiment: Antiparasitic activity against Toxoplasma gondii ATCC 50839 infected in HFF cells after 72 hrs by beta-galactosidase reporter gene assay; summary of the method: as §3
[15] = system: Toxoplasma gondii; experiment: Increase in intracellular calcium level in artemisinin-resistant Toxoplasma gondii KN200-1 at 20 uM by fura-2-AM dye based fluorimetric method; summary of the method: as §2
[16] = system: Toxoplasma gondii; experiment: Increase in intracellular calcium level in artemisinin-resistant Toxoplasma gondii KN200-6 at 20 uM by fura-2-AM dye based fluorimetric method; summary of the method: as §2
[17] = system: Toxoplasma gondii; experiment: Increase in intracellular calcium level in Toxoplasma gondii ATCC 50839 at 20 uM by fura-2-AM dye based fluorimetric method; summary of the method: as §2
[18] = system: Toxoplasma gondii; experiment: Increase in intracellular calcium level in artemisinin-resistant Toxoplasma gondii STL500-10A at 20 uM by fura-2-AM dye based fluorimetric method; summary of the method: as §2
[19] = Toxoplasma gondii, ATCC 50839, HFF, 72 h, read-out: EC50
[20] = Toxoplasma gondii, KN200-6, HFF, 72 h, read-out: EC50
[21] = Toxoplasma gondii, KN200-1, HFF, 72 h, read-out: EC50
[22] = Toxoplasma gondii, STL500-10A, HFF, 72 h, read-out: EC50

Question: `C/C=C(/C)C(=O)O[C@H]1C(C)=C2[C@H]([C@@H]1OC(=O)CCCCCCC)[C@@](C)(OC(C)=O)C[C@H](OC(=O)CCC)[C@@]1(O)[C@H]2OC(=O)[C@@]1(C)O` was tested. Which Activity [1] did it give?
Answer: The Activity was “Active”.

Question: And the Activity [2]?
Answer: The Activity was “Active”.

Question: What about the Activity [3] of the same compound?
Answer: The Activity was “Active”.

Question: And the Activity [4]?
Answer: The Activity was “Active”.

Question: And the Activity [5]?
Answer: Its Activity is “Active”.

Question: What about the Activity [6] of the same compound?
Answer: The Activity was “Active”.

Question: And the Activity [7]?
Answer: Its Activity is “Active”.

Question: And the Activity [8]?
Answer: Its Activity is “Active”.

Question: And the Activity [9]?
Answer: The Activity was “Active”.

Question: What about the Activity [10] of the same compound?
Answer: Its Activity is “Active”.

Question: What does the source list for `C[C@@H]1CC[C@H]2[C@H](C)CO[C@@H]3O[C@@]4(C)CC[C@@H]1[C@]32OO4` [9-EPI-10-DEOXOARTEMISININ]?
Answer: EC50 ([11]; hff): Active; EC50 ([12]; hff): Active; EC50 ([13]; hff): Active

Question: `C[C@H]1[C@H](N2CCS(=O)(=O)CC2)O[C@@H]2O[C@@]3(C)CC[C@H]4[C@H](C)CC[C@@H]1[C@@]24OO3` [ARTEMIFONE] was tested. Which EC50 [14, 19] did it give?
Answer: The EC50 was 30 nM.

Question: For `C[C@@H]1CC[C@H]2[C@@H](C)C(=O)O[C@@H]3O[C@@]4(C)CC[C@@H]1[C@]32OO4` [ARTEMISININ], which Activity [15] is on record?
Answer: Its Activity is “Active”.

Question: And the EC90 ([11]; Toxoplasma gondii, KN200-6, HFF, 72 h)?
Answer: The EC90 was 8550 nM.

Question: What about the EC50 [11, 20] of the same compound?
Answer: The EC50 was 1510 nM.

Question: What about the Activity [16] of the same compound?
Answer: Its Activity is “Active”.

Question: What about the Activity [17] of the same compound?
Answer: The Activity was “Active”.

Question: And the EC90 ([12]; Toxoplasma gondii, KN200-1, HFF, 72 h)?
Answer: The EC90 was 6850 nM.

Question: What about the EC50 [12, 21] of the same compound?
Answer: The EC50 was 1730 nM.

Question: What about the Activity [8] of the same compound?
Answer: The Activity was “inactive”.

Question: What about the EC90 ([13]; Toxoplasma gondii, STL500-10A, HFF, 72 h) of the same compound?
Answer: The EC90 was 4770 nM.

Question: What about the EC50 [13, 22] of the same compound?
Answer: The EC50 was 1800 nM.

Question: What about the EC90 ([14]; Toxoplasma gondii, ATCC 50839, HFF, 72 h) of the same compound?
Answer: Its EC90 is 1240 nM.

Question: And the EC50 [14, 19]?
Answer: Its EC50 is 800 nM.

Question: What about the Activity [18] of the same compound?
Answer: The Activity was “Active”.

Question: For `C[C@@H]1CC[C@H]2[C@@H](C)C(=O)O[C@@H]3O[C@@]4(C)CC[C@@H]1[C@]32O4` [DEOXYARTEMISININ], which EC50 ([11]; hff) is on record?
Answer: Its EC50 is “Not Active”.

Question: What about the EC50 ([12]; hff) of the same compound?
Answer: The EC50 was “Not Active”.

Question: And the EC50 ([13]; hff)?
Answer: Its EC50 is “Not Active”.

Question: What about the EC50 ([14]; hff) of the same compound?
Answer: The EC50 was “Not Active”.

Question: How did the EC50 [11, 20] turn out when `O=c1[nH]c(=O)n([C@H]2C[C@H](O)[C@@H](CO)O2)cc1F` [FLOXURIDINE] was run?
Answer: Its EC50 is 1190 nM.

Question: What about the EC50 [12, 21] of the same compound?
Answer: The EC50 was 1130 nM.

Question: And the EC50 [13, 22]?
Answer: Its EC50 is 960 nM.

Question: And the EC50 [14, 19]?
Answer: Its EC50 is 910 nM.

Question: `CCc1nc(N)nc(N)c1-c1ccc(Cl)cc1` [PYRIMETHAMINE] was tested. Which EC50 [11, 20] did it give?
Answer: Its EC50 is 270 nM.

Question: And the EC50 [12, 21]?
Answer: Its EC50 is 290 nM.

Question: What about the EC50 [13, 22] of the same compound?
Answer: The EC50 was 240 nM.

Question: What about the EC50 [14, 19] of the same compound?
Answer: The EC50 was 210 nM.
